Compound activity: PubChem, Broad Institute
Only some compounds are listed: those with a hit (about 2.1% of all), similar ones and a draw of the others.
XiGFP reactiv: activators of inactive X chromosome reactivation, primary screen, imaging, XiGFP fibroblasts, GFP high-content imaging, set 2. XiGFP mouse fibroblasts, % GFP-positive cells imaging, 3 d; cells co-treated with 5-aza-dC sensitizer; scaled so ellipticine positive control = 100%. activation, % at 7.58 µM. hit rate 0.055% among 360,000;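 active = mean normalized replicate activation at least 10% and every replicate at or above 10%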;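 note: 0% = median of on-plate neutral control wells and 100% = ellipticine 6 µM median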
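Material: SV40-immortalized XiGFP fibroblast cells, line 68-5-11 | Buffer or medium: DMEM containing 5-aza-dC | Dosing: One concentration, pinned | Times: 3 d treatment, 15 min room-temperature fixation | Controls: Ellipticine 6 µM positive control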
DENV2 CPE: inhibitors of DENV2 cytopathic effect, primary screen, cell-based, plate reader, single concentration; CPE inhibition, % at 9.99 µM; AID 651640, 2012; hit rate 1.7% among 350,000; DENV2-infected cells, cytopathic effect rescue; in the data active = CPE inhibition above about 20%, passing the limit was not always enough; tested in BHK-21 cells;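 note: 0% = median of neutral control wells and 100% = median of positive control wells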
Statin myotox sup: suppressors of statin myotoxicity in C2C12 myotubes, primary screen, cell-based, single point, plate reader | C2C12 myotubes + simvastatin, ATP luminescence, 48 h; scaled: DMSO 0, geranylgeraniol control 100 | rescue of ATP level, % at 7.49 µM | hit rate 0.78% among 330,000 | AID 602340, 2012;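 active = mean ATP rescue above about 67%, or every replicate alone reaching that limit, limit read from the data, passing the limit was not always enough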;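 note: myotubes were challenged with 10 µM simvastatin during compound exposure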
Cneo AK release: Cryptococcus neoformans cell lysis inducers, primary screen, AK release luminescence, single concentration; C. neoformans lysis, adenylate kinase release luminescence, 4 h; normalised: neutral wells 0, clomiphene wells 100; lysis activity, % at 15 µM; hit rate 0.2% among 360,000; AID 651654, 2012;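 active = mean lysis activity across replicates of at least 80%, whatever share of replicates individually reach that level; inactive = mean lysis activity below 80%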
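Test system: log-phase Cryptococcus neoformans yeast cells. Input: 5 × 10^6 yeast cells/mL. Medium: fresh YPD growth medium. Doses: single dose. Incubation: static 4 h at 37 °C with compound, 1 h detection. Measured by: luminescent adenylate kinase detection reagent. Read-out: signal increase indicating cell lysis. Benchmarks: Clomiphene.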
An asterisk follows results filed as active; nt = not tested or not shown.

SMILES	XiGFP reactiv	DENV2 CPE	Statin myotox sup	Cneo AK release
CCOc1ccc(C(F)(F)F)cc1NC(C)=O	nt	nt	96.1*	-2.1
C/C=C/c1ccc2c(c1)O[C@H](CN(C)C(=O)Cc1ccccc1)[C@H](C)CN([C@@H](C)CO)S2(=O)=O	-0.5	-6.2	-3.0	5.4
O=C(c1ccco1)N1CCN(C(=O)c2ccc(-c3cccc(C(F)(F)F)c3)o2)CC1	0.4	101.0*	nt	nt
CO[C@H]1CN(C)C(=O)c2ccc(NC(=O)Nc3cccc(F)c3)cc2OC[C@@H](C)N(C(=O)Nc2c(C)noc2C)C[C@@H]1C	-0.3	25.2*	5.3	-0.2
CO[C@H]1CN(C)C(=O)c2cc(NC(=O)c3ccc4c(c3)OCO4)ccc2OC[C@@H](C)N(CC2CC2)C[C@H]1C	0.0	3.0	-1.8	90.3*
O=[N+]([O-])c1ccc(/C=N/N=C/c2ccc([N+](=O)[O-])o2)o1	2.5	-1.8	nt	nt
CCOc1cccc2sc(N(CCN(C)C)C(=O)c3ccc4ccccc4c3)nc12	nt	nt	1.8	2.7
O=C(O)CCC(=O)NNC(=O)CCC1CCCCC1	0.0	nt	nt	nt
O=C(N[C@@H]1CC[C@@H](CCn2cc(C3(O)CCCC3)nn2)O[C@H]1CO)C1CCCC1	0.1	20.6*	-6.0	-1.9
COc1ccc(NC(=O)Nc2ccc3c(c2)C(=O)N([C@@H](C)CO)C[C@@H](C)[C@@H](CN(C)C(=O)C2CCCCC2)OCCCC[C@H](C)O3)cc1	0.0	-17.0	-10.8	1.3
O=C(C[C@@H]1CC[C@H]2[C@@H](COC[C@H](O)CN2C(=O)c2ccncc2)O1)Nc1ccc(-c2ccccc2)cc1	0.6	27.7*	-54.4	0.9
O=C(C[C@@H]1CC[C@H]2[C@@H](COC[C@H](O)CN2Cc2cc(F)ccc2F)O1)N[C@H]1CCN(Cc2ccccc2)C1	0.4	1.3	27.8	1.8
CN(C(=O)c1cccc(NC(=O)Cc2ccc(NC(=O)C3CCN(C(=O)C4CC4)CC3)cc2)c1)C1CCC1	0.0	10.4	9.7	-4.5
C[C@@H]1CN([C@@H](C)CO)C(=O)Cc2cc(NC(=O)CCN3CCOCC3)ccc2O[C@H]1CN(C)Cc1ccc(-c2ccccc2)cc1	0.2	32.2*	nt	nt
C[C@@H]1CN([C@H](C)CO)C(=O)Cc2cc(NC(=O)Cc3cn(C)c4ccccc34)ccc2O[C@@H]1CN(C)C(=O)Nc1ccc(F)cc1	-0.5	6.2	41.7	nt
Cc1noc(C)c1NC(=O)Nc1ccc2c(c1)C(=O)N(C)[C@@H]1CC[C@H](CC(=O)N[C@H]3CCN(Cc4ccccc4)C3)O[C@@H]1CO2	0.0	-0.6	47.2	100.2*
CCN(C[C@H]1N[C@@](Cc2ccccc2)(C(=O)OC)[C@H]2C(=O)N(C)C(=O)[C@@H]12)S(=O)(=O)c1ccc(C(F)(F)F)cc1	-0.1	0.3	-5.2	0.2
C[C@H](CO)N1C[C@H](C)[C@@H](CN(C)S(=O)(=O)c2ccc(Cl)cc2)Oc2c(NC(=O)Nc3ccc(C(F)(F)F)cc3)cccc2C1=O	-0.1	8.1	102.5*	0.2
CCC(=O)N1CC2(CN(Cc3ccc(OC)cc3)C2)c2c(n(C)c3cc(OC)ccc23)[C@H]1CO	0.5	-11.3	nt	nt
O=C(C1CCCCC1)N1CC2(C1)[C@H](c1ccccc1)[C@@H](CO)N2C(=O)NC1CCCC1	0.3	-2.2	nt	nt
CN(C)C(=O)c1cccc(-c2ccc([C@H]3[C@H]4CN(C(=O)C5CCCC5)CCCCN4[C@H]3CO)cc2)c1	nt	-8.9	nt	2.6
COc1ccc(CC(=O)OCC(=O)NCCNC(=O)COC(=O)Cc2ccc(OC)cc2)cc1	0.0	60.7*	nt	1.7
COc1ccc(NC(=O)N(C)C[C@@H]2OCCCC[C@H](C)Oc3ccc(NC(=O)CCC(F)(F)F)cc3C(=O)N([C@H](C)CO)C[C@H]2C)cc1	-0.1	6.8	-25.6	-3.1
COc1ccc(CNC(=O)C(C)N2C(=O)NC3(CCCCCCC3)C2=O)cc1 (stereo unspecified)	0.0	86.7*	nt	nt
C[C@H](CO)N1C[C@H](C)[C@@H](CN(C)S(C)(=O)=O)OCCCC[C@H](C)Oc2ccc(NC(=O)Nc3ccc(F)cc3)cc2C1=O	0.0	26.3*	nt	5.2
SMILES	XiGFP reactiv	DENV2 CPE	Statin myotox sup	Cneo AK release
C[C@@H]1CN([C@H](C)CO)S(=O)(=O)c2ccc(C#CC3(O)CCCC3)cc2O[C@@H]1CN(C)C(=O)Cc1ccncc1	-0.1	-4.2	1.1	-1.8
O=C(C[C@H]1CC[C@H](NC(=O)Nc2ccc(F)cc2)[C@H](CO)O1)NCc1ccccn1	0.1	3.5	0.0	-0.8
CC(C)OC(=O)c1ccc(NCc2cc(O)ccc2O)cc1	1.0	51.4*	nt	nt
O=C(Nc1ccc(NC(=O)c2ccco2)nc1)c1ccccn1	nt	nt	112.9*	-3.6
COc1cccc(C(=O)CN2C3=NCCCN3c3ccccc32)c1	nt	nt	133.8*	-0.7
COc1ccc(OC)c(/C=C/C(=O)Nc2ccc3c(c2)CCC3)c1	0.2	23.3*	nt	-5.8
CCOC(=O)N1CCN(C(=O)C(c2ccccc2)c2ccccc2)CC1	nt	nt	114.8*	nt
CN1CCN(C(=O)c2ccc3c(c2)S(=O)(=O)c2ccccc2C3=O)CC1	0.5	63.1*	4.9	-1.2
CCOC(=O)/C(=C/C=C1\Sc2cc(C)c(C)cc2N1CC)C(C)=O	16.6*	nt	nt	nt
C[C@@H]1CN([C@H](C)CO)C(=O)c2cc(C#Cc3ccccc3F)cnc2O[C@H]1CN(C)C(=O)C1CC1	-1.3	-6.3	10.2	-4.3
CC(C)Cn1c(=S)[nH]c2cc(C(=O)NCc3ccccc3F)ccc2c1=O	0.2	62.1*	-4.5	-1.6
COc1ccc2c(c1)N(C)C(=O)CC(c1ccccc1)=N2	nt	nt	107.7*	1.2
CCC(C)Nc1nc(N)c([N+](=O)[O-])c(NCCO)n1 (stereo unspecified)	0.1	94.0*	nt	nt
O=C(C[C@@H]1CC[C@@H]2[C@H](COC[C@H](O)CN2C(=O)c2ccccn2)O1)NC1CCC1	0.0	3.2	-5.6	1.1
C[C@@H]1CN([C@H](C)CO)S(=O)(=O)c2ccc(C#CCN(C)C)cc2O[C@@H]1CN(C)C(=O)C1CC1	-0.6	nt	18.6	nt
Cc1ccc(S(=O)(=O)Nc2ccc3c(c2)CC(=O)N([C@H](C)CO)C[C@H](C)[C@@H](CN(C)C(=O)Nc2ccc(F)cc2)O3)cc1	0.0	16.2	-19.9	2.4
COc1ccc(NC(=O)N(C)C[C@H]2Oc3ccc(NC(=O)NC(C)C)cc3C(=O)N([C@H](C)CO)C[C@H]2C)cc1	-0.9	34.4*	-1.2	0.4
C[C@@H]1CCCCO[C@H](CN(C)C(=O)Nc2ccc(F)cc2)[C@H](C)CN([C@@H](C)CO)C(=O)c2cc(NS(=O)(=O)c3ccc(Cl)cc3)ccc2O1	0.0	-2.7	nt	93.9*
O=C(NCCN1CCOCC1)c1ccccc1-c1ccccc1	nt	nt	5.1	2.0
